Laboratory results taken from ChEMBL document CHEMBL3414423, “Jatrophane diterpenes as inhibitors of chikungunya virus replication: structure-activity relationship and discovery of a potent lead” (J Nat Prod, 2014).

What was measured:
Chikungunya virus = assay: Antiviral activity against Chikungunya virus 899 infected in African green monkey Vero cells assessed as inhibition of virus-induced cell death after 6 to 7 days by MTS assay; type: functional, cell-based; settings: Chikungunya virus, 899, Vero
[1] = Cytotoxicity against African green monkey Vero cells assessed as inhibition of overall cell metabolism after 6 to 7 days by MTS assay; type: ADME, cell-based; settings: chlorocebus sabaeus
Outline: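 Uninfected Vero cells (25 000/well) with compound serial dilutions in MEM with 2% FCS, 37 °C, 6−7 days. Readout 5% MTS for 1.5 h, absorbance 498 nm. CC50 is the concentration calculated to inhibit overall cell metabolism by 50%, from dose−response curves. Median ± median absolute deviation, ≥3 independent assays.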

[2] = test system: Human immunodeficiency virus 1; assay: Antiviral activity against Human immunodeficiency virus 1 3b infected in human MT4 cells assessed as inhibition of virus replication after 5 days by MTT assay; type: functional, organism-based; settings: MT4, 120 h
Outline: (§1)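 MT-4 cells ([…] suspension) infected with HIV-1 IIIB or HIV-2 ROD at 100−300 CCID50, with serial 5-fold compound dilutions in triplicate. Viability read by MTT reduction 5 days after infection. SI = CC50 MT-4/IC50. Median ± median absolute deviation, ≥3 independent assays.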

[3] = Cytotoxicity against human MT4 cells assessed as inhibition of overall cell metabolism after 5 days by MTT assay; type: ADME, cell-based
Outline: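 Mock-infected MT-4 cells in triplicate wells with serial 5-fold compound dilutions run alongside the infected series. Viability read by MTT formazan 5 days later; CC50 from the concentration-response. Median ± median absolute deviation, ≥3 independent assays.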

Sindbis virus = assay: Antiviral activity against Sindbis virus HRsp infected in African green monkey Vero cells assessed as inhibition of virus-induced cell death after 6 to 7 days by MTS assay; type: functional, organism-based
[4] = test system: Human immunodeficiency virus 2; assay: Antiviral activity against Human immunodeficiency virus type 2 ROD infected in human MT4 cells assessed as inhibition of virus replication after 5 days by MTT assay; type: functional, organism-based; settings: Human immunodeficiency virus 2, ISOLATE ROD, MT4, 120 h; outline: as §1
Semliki Forest virus = assay: Antiviral activity against Semliki forest virus Vietnam infected in African green monkey Vero cells assessed as inhibition of virus-induced cell death after 6 to 7 days by MTS assay; type: functional, organism-based
[5] = Selectivity index, ratio of CC50 for African green monkey Vero cells to EC50 for Sindbis virus HRsp infected in African green monkey Vero cells; type: toxicity, cell-based; settings: read-out: Ratio CC50/EC50
[6] = Selectivity index, ratio of CC50 for human MT4 cells to IC50 for Human immunodeficiency virus 1 3b infected in human MT4 cells; type: functional; outline: as §1
[7] = Selectivity index, ratio of CC50 for African green monkey Vero cells to EC50 for Chikungunya virus 899 infected in African green monkey Vero cells; type: toxicity, cell-based; settings: read-out: Ratio CC50/EC50
[8] = Selectivity index, ratio of CC50 for human MT4 cells to IC50 for Human immunodeficiency virus type 2 ROD infected in human MT4 cells; type: functional; outline: as §1
[9] = test system: Human immunodeficiency virus 1; assay: Antiviral activity against recombinant Human immunodeficiency virus 1 NL4.3 containing Renilla gene infected in CD3/IL2-activated human MT2 cells assessed as inhibition of virus replication pretreated for 2 hrs followed by viral infection for additional 2 hrs measured after 48 hrs by Renilla-luciferase reporter gene assay; type: functional, organism-based; settings: Human immunodeficiency virus 1, NL4.3, MT2
[10] = Cytotoxicity against human MT2 cells assessed as cell viability incubated for 2 weeks with every 48 to 72 hrs of compound washed out measured on day 2, 6, 10, 14 by CellTiter Glo luminescence assay; type: cell-based
[11] = Selectivity index, ratio of CC50 for African green monkey Vero cells to EC50 for Semliki forest virus Vietnam infected in African green monkey Vero cells; type: toxicity, cell-based; settings: read-out: Ratio CC50/EC50

SMILES | EC50 (Chikungunya virus) | CC50 [1] | IC50 [2] | CC50 at 120 h [3] | EC50 (Sindbis virus) | IC50 [4] | EC50 (Semliki Forest virus) | selectivity ratio [5] | Ratio CC50/IC50 [6] | selectivity ratio [7] | Ratio CC50/IC50 [8] | IC50 [9] | CC50 at 336 h [10] | selectivity ratio [11]
C=C1[C@H](OC(C)=O)[C@H]2[C@@H](OC(C)=O)[C@](C)(O)C[C@]2(OC(C)=O)C(=O)[C@H](C)/C=C/C(C)(C)C(=O)[C@H](OC(C)=O)[C@H]1OC(C)=O | > 164 µM | – | – | – | – | – | – | – | – | – | – | – | – | –
C=C1[C@H](OC(C)=O)[C@H]2[C@@H](OC(C)=O)[C@](C)(O)C[C@]2(OC(C)=O)C(=O)[C@H](C)/C=C/C(C)(C)C(=O)[C@H](OC(=O)C(C)C)[C@H]1OC(C)=O | > 196 µM | > 196 µM | > 79 µM | > 32 µM | > 157 µM | > 79 µM | > 157 µM | – | – | – | – | – | – | –
C=C1[C@H](OC(C)=O)[C@H]2[C@@H](OC(C)=O)[C@](C)(O)C[C@]2(OC(C)=O)C(=O)[C@H](C)/C=C/C(C)(C)C(=O)[C@H](OC(=O)/C(C)=C/C)[C@H]1OC(C)=O | 0.76 µM | 159 µM | 0.34 µM | > 32 µM | 44 µM | 0.043 µM | > 116 µM | 3.6 | >96 | 208 | >751 | – | – | –
C=C1[C@H](OC(C)=O)[C@H]2[C@@H](OC(C)=O)[C@](C)(O)C[C@]2(OC(C)=O)C(=O)[C@H](C)/C=C/C(C)(C)C(=O)[C@H](OC(=O)c2ccccc2)[C@H]1OC(C)=O | 4.3 µM | 125 µM | > 59 µM | > 30 µM | > 165 µM | 10.9 µM | > 165 µM | – | – | 29 | >2.8 | – | – | –
C=C1[C@H](OC(C)=O)[C@H]2[C@@H](OC(C)=O)[C@](C)(OC(C)=O)C[C@]2(OC(C)=O)C(=O)[C@H](C)/C=C/C(C)(C)C(=O)[C@H](OC(C)=O)[C@H]1OC(C)=O | 60 µM | > 154 µM | 37.1 µM | > 33 µM | > 154 µM | 5.9 µM | > 115 µM | – | – | > 2.6 | >5.5 | 0.002 µM | > 100 µM | –
C=C1[C@H](OC(C)=O)[C@H]2[C@@H](OC(C)=O)[C@](C)(OC(C)=O)C[C@]2(OC(C)=O)C(=O)[C@H](C)/C=C/C(C)(C)C(=O)[C@H](OC(=O)/C(C)=C/C)[C@H]1OC(C)=O | 17.4 µM | 145 µM | 21.5 µM | > 35 µM | > 145 µM | 2 µM | > 145 µM | – | >1.6 | 8.3 | >18 | – | – | –
C=C1[C@H](OC(C)=O)[C@H]2[C@@H](OC(C)=O)[C@](C)(OC(C)=O)C[C@]2(OC(C)=O)C(=O)[C@H](C)/C=C/C(C)(C)C(=O)[C@H](OC(=O)c2ccccc2)[C@H]1OC(C)=O | 17.1 µM | > 50 µM | > 70 µM | > 36 µM | > 140 µM | 34.7 µM | > 140 µM | – | – | > 2.9 | >1 | – | – | –
C=C1[C@H](OC(C)=O)[C@H]2[C@@H](OC(=O)c3ccccc3)[C@@H](C)C[C@]2(O)[C@H](O)[C@H](C)/C=C/C(C)(C)C(=O)[C@H](OC(C)=O)[C@H]1OC(C)=O | 19.5 µM | 151 µM | > 38 µM | > 31 µM | 30.1 µM | 5.2 µM | 62 µM | 5 | – | 7.8 | >6 | – | – | 2.4
C=C1[C@H](OC(C)=O)[C@H]2[C@@H](OC(=O)c3ccccc3)[C@@H](C)C[C@]2(O)[C@H](O)[C@H](C)/C=C/C(C)(C)C(=O)[C@H](OC(=O)C(C)C)[C@H]1OC(C)=O | 21 µM | 60 µM | > 39 µM | > 16 µM | 28.8 µM | > 39 µM | 20.5 µM | 2.1 | – | 2.8 | – | – | – | 2.9
C=C1[C@H](OC(C)=O)[C@H]2[C@@H](OC(=O)c3ccccc3)[C@@H](C)C[C@]2(O)[C@H](O)[C@H](C)/C=C/C(C)(C)C(=O)[C@H](OC(=O)C(C)CC)[C@H]1OC(C)=O (stereo partly specified) | 111 µM | > 190 µM | > 76 µM | > 33 µM | 51 µM | > 76 µM | 76 µM | > 3.7 | – | > 1.7 | – | – | – | > 2.5
C=C1[C@H](OC(C)=O)[C@H]2[C@@H](OC(=O)c3ccccc3)[C@@H](C)C[C@]2(O)[C@H](OC(C)=O)[C@H](C)/C=C/C(C)(C)C(=O)[C@H](O)[C@H]1OC(C)=O | 80 µM | 150 µM | > 81 µM | > 31 µM | > 163 µM | 32.5 µM | > 163 µM | – | – | 1.9 | <0.9 | – | – | –
CCN(CC)CCCC(C)Nc1ccnc2cc(Cl)ccc12 (stereo unspecified) [CHLOROQUINE] | 10 µM | – | – | – | – | – | – | – | – | – | – | – | – | –
O=c1[nH]cnc2c1ncn2[C@H]1CC[C@@H](CO)O1 [DIDANOSINE] | – | – | 10.8 µM | > 50 µM | – | 9.6 µM | – | – | >4.6 | – | >5.2 | – | – | –
Nc1ccn([C@@H]2CS[C@H](CO)O2)c(=O)n1 [LAMIVUDINE] | – | – | – | > 87 µM | – | – | – | – | >22 | – | >5.6 | – | – | –
Cc1ccnc2c1NC(=O)c1cccnc1N2C1CC1 [NEVIRAPINE] | – | – | – | > 15 µM | – | > 15 µM | – | – | – | – | – | – | – | –
Cc1cn([C@H]2C[C@H](N=[N+]=[N-])[C@@H](CO)O2)c(=O)[nH]c1=O [ZIDOVUDINE] | – | – | – | > 25 µM | – | 0.006 µM | – | – | – | – | – | – | – | –
